ChEMBL document CHEMBL4270576, “Discovery of a benzenesulfonamide-based dual inhibitor of microsomal prostaglandin E2 synthase-1 and 5-lipoxygenase that favorably modulates lipid mediator biosynthesis in inflammation” (Eur J Med Chem, 2018)
The source made the active and inactive calls. The rule behind the calls is not given here.

Columns and labels:
[1] = biological target: T1, Polyunsaturated fatty acid 5-lipoxygenase (Homo sapiens) (UniProt P09917); experiment: Inhibition of 5-LO in human M1 macrophages derived from LPS/IFNgamma-polarized human monocyte derived macrophages assessed as effect on LTB4 level at 3 uM preincubated for 15 mins followed by Escherichia coli (O6:K2:H1) challenge for 90 mins by LC-MS/MS analysis; design: scale not given: the % may be the effect or the level left
T1 sequence (whole entry): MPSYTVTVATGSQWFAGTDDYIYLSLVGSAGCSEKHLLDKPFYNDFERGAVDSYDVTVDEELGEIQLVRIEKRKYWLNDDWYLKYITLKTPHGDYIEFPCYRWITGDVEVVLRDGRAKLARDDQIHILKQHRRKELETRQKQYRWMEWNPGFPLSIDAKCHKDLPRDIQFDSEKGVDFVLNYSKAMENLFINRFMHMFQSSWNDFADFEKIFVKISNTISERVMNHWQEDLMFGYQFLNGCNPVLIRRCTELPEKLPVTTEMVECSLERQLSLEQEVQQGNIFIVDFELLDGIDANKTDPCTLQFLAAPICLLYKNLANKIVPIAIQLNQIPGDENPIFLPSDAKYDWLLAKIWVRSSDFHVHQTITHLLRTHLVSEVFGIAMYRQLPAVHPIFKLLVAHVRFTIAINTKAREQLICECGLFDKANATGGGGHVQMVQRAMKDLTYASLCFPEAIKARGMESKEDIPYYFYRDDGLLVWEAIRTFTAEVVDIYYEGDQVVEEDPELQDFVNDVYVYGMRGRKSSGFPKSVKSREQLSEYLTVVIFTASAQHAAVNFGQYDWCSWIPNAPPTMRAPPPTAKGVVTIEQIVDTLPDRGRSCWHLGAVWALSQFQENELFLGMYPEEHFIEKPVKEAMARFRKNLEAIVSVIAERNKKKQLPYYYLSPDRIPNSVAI
Method in brief: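 Monocytes differentiated 6 days with GM-CSF (20 ng/ml) in RPMI/10% FCS, then polarized 48 h with LPS 100 ng/ml plus IFN-γ 20 ng/ml (M1). Cells (2 × 10^6) in PBS with 1 mM CaCl2 pre-incubated 15 min at 37 °C with 3 µM compound or 0.1% DMSO, then E. coli O6:K2:H1 (1:50) for 90 min. Methanol with deuterated standards added; SPE; UPLC-MS/MS; expressed as % of vehicle.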

[2] = biological target: T1, Polyunsaturated fatty acid 5-lipoxygenase (Homo sapiens); experiment: Inhibition of recombinant human 5-LO expressed in Escherichia coli BL21 (DE3) using 2.5 to 80 uM arachidonic acid as substrate […] followed by CaCl2 and substrate addition measured after 10 mins by RP-HPLC analysis
Macrophage cell line [3] = experiment: Modulation of 13-HDHA level in human M2 macrophages derived from IL4-polarized human monocyte derived macrophages at 3 uM preincubated for 15 mins followed by Escherichia coli (O6:K2:H1) challenge for 90 mins by LC-MS/MS analysis; assay type: functional
Method in brief: (§1)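 Monocytes differentiated 6 days with M-CSF (20 ng/ml), then polarized 48 h with IL-4 20 ng/ml (M2). Cells (2 × 10^6) in PBS/1 mM CaCl2 pre-incubated 15 min at 37 °C with 3 µM compound or 0.1% DMSO, then challenged with E. coli O6:K2:H1 (1:50) for 90 min. Lipid mediators extracted by SPE with deuterated internal standards and quantified by UPLC-MS/MS as % of vehicle.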

Macrophage cell line [4] = experiment: Modulation of 18-HEPE level in human M2 macrophages derived from IL4-polarized human monocyte derived macrophages at 3 uM preincubated for 15 mins followed by Escherichia coli (O6:K2:H1) challenge for 90 mins by LC-MS/MS analysis; assay type: functional; method in brief: as §1
[5] = biological target: T2, Polyunsaturated fatty acid lipoxygenase ALOX15 (Homo sapiens) (UniProt P16050); experiment: Modulation of 15-LO-mediated 15-HETE level in human M2 macrophages derived from IL4-polarized human monocyte derived macrophages at 3 uM preincubated for 15 mins followed by Escherichia coli (O6:K2:H1) challenge for 90 mins by LC-MS/MS analysis; method in brief: as §1
T2 sequence (whole entry): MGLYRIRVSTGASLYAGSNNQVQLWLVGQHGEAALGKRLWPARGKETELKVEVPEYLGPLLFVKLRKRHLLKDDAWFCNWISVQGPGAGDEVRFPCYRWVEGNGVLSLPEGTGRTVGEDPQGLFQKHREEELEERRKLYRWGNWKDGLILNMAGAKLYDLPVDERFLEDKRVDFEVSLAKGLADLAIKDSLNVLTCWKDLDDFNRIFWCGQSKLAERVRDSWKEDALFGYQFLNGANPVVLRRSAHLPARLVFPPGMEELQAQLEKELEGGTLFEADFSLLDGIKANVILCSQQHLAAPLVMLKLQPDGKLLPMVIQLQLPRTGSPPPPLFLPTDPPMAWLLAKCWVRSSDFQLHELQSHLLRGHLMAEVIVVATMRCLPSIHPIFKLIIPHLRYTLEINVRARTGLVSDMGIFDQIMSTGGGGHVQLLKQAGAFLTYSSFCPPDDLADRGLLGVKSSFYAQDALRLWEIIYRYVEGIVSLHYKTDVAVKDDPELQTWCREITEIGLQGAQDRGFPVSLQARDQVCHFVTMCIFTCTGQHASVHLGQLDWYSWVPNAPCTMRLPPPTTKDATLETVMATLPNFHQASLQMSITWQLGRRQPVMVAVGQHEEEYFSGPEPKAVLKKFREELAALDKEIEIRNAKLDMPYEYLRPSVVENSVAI

Neutrophil = experiment: Cytotoxicity against human neutrophils at 10 uM; assay type: cell-based

Question: For O=C(O)c1ccc(N(Cc2cccc(OCc3ccccc3)c2)S(=O)(=O)c2ccc(-c3ccccc3)cc2)cc1, which Activity [1] is on record?
Answer: Its Activity is 11%.

Question: What about the inhibition [2] of the same molecule?
Answer: The inhibition was “Active”.

Question: What about the Activity (Macrophage cell line [3]) of the same molecule?
Answer: Its Activity is 127%.

Question: And the Activity (Macrophage cell line [4])?
Answer: Its Activity is 86%.

Question: What about the Activity [5] of the same molecule?
Answer: Its Activity is 135%.

Question: What about the Activity (Neutrophil) of the same molecule?
Answer: Its Activity is “Non-Toxic”.
